Series [1] in a line: folding enthalpy; higher = less favourable; fluorescence melt of hairpins on a sequencing array, two-state fit. To be noted: sodium 0.088 M. Put shortly:
(§1)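 With Cy3 and quencher oligos annealed, library hairpins on a sequenced MiSeq flow cell were imaged for Cy3 fluorescence in 50 mM Na-HEPES pH 8.0, 25 mM NaCl, in 2.5 °C steps up to 60 °C. Melting temperature and folding enthalpy were derived from bootstrapped two-state fits of signals normalised to pre-quench Cy3 and to control constructs. Four replicates were combined by inverse variance, with fitted temperatures raised by 9.35 °C to match UV melts.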

Series [2] can be described thus: melting temperature; fluorescence melt of hairpins on a sequencing array, two-state fit, raised by 9.35 °C to match UV melts. As to conditions: sodium 0.088 M. An outline of the steps: as §1

With GCCCACGGAAACACGGGC ((((..(....)..)))), the folding enthalpy in series [1] was -24.4 kcal/mol. In addition, the Tm in series [2] came out at 46.5 °C.
The matching figures for GCCCACGGAAACGCGGAC (.((.((....)).)).): -18.4 kcal/mol and 32.8 °C.
The corresponding values for GCCCAGCGAAAGCAAGGC (((..((....))..))) are -18.5 kcal/mol and 56.9 °C.
The matching figures for GCCCAGCGAAAGCCCGGC (((..((....))..))): -15.6 kcal/mol and 47.1 °C.
For GCCCAGCGAAAGCGAGGC (((..((....))..))), the folding enthalpy in series [1] was -20.6 kcal/mol. In addition, the Tm in series [2] amounted to 62.7 °C.
The matching figures for GCCCAGCGAAAGCGGAGC ((.(.((....)).).)): -12.7 kcal/mol and 53.1 °C.
The corresponding values for GCCCAGCGAAAGCTTCGC ((..(((....)))..)) are -6.41 kcal/mol and 40.3 °C.
The corresponding values for GCCCAGGCGAAAGCCGGC (((..(((....)))))) are -10.1 kcal/mol and 62 °C.
On to GCCCAGGGAAACCCGGGC ((((.((....)).)))), for which, in series [1], the folding enthalpy was -37.4 kcal/mol. Further, the Tm in series [2] came to 57.8 °C.
The corresponding values for GCCCAGGGAAACCTGGAC (.(((((....))))).) are -13.4 kcal/mol and 49.4 °C.
The corresponding values for GCCCAGGGAAACTTGGGC (((((.(....).))))) are -36.8 kcal/mol and 56.5 °C.
The corresponding values for GCCCATCCGAAAGGAGGC (((..(((....)))))) are -14.3 kcal/mol and 44.5 °C.
For the sequence GCCCATCGAAAGATCGGC (((.(((....))).))), in series [1], the folding enthalpy is -33.6 kcal/mol. For the same sequence, the Tm in series [2] amounted to 44.5 °C.
On to GCCCATGGAAACACGGGC ((((.((....)).)))), for which the folding enthalpy in series [1] was -43 kcal/mol. Also, the Tm in series [2] turned out to be 49.4 °C.
The matching figures for GCCCATGGAAACATAGGC (((.(((....))).))): -28.1 kcal/mol and 38.3 °C.
For GCCCCACGAAAGTGAGGC (((.(((....))).))), the folding enthalpy in series [1] was -37.8 kcal/mol. Moreover, the Tm in series [2] is 55.8 °C.
The corresponding values for GCCCCAGGAAACCAGGGC ((((..(....)..)))) are -23.4 kcal/mol and 45.6 °C.
The corresponding values for GCCCCAGGAAACTGGAGC ((.((((....)))).)) are -25.3 kcal/mol and 46.7 °C.
For the sequence GCCCCCCGAAAGGGCGGC (((.(((....))).))), in series [1], the folding enthalpy was -32.6 kcal/mol. The Tm in series [2] came to 60.2 °C.
The corresponding values for GCCCCCGGAAACGAGGGC ((((.((....)).)))) are -28.1 kcal/mol and 56 °C.
The matching figures for GCCCCCGGAAACGGGGAC (.(((((....))))).): -11.4 kcal/mol and 53.2 °C.
Turning to GCCCCCTCGAAAGAGGGC (((..(((....)))))), the folding enthalpy in series [1] was -6 kcal/mol. Further, the Tm in series [2] came out at 37.6 °C.
The corresponding values for GCCCCGCGAAAGCAAGGC (((..((....))..))) are -16.2 kcal/mol and 46.5 °C.
The matching figures for GCCCCGCGAAAGCAGCGC ((.(.((....)).).)): -14.2 kcal/mol and 39.7 °C.
The matching figures for GCCCCGCGAAAGCCCGGC (((..((....))..))): -14.7 kcal/mol and 38.9 °C.
In the case of GCCCCGCGAAAGCCTGGC (((..((....))..))), in series [1], the folding enthalpy was -17 kcal/mol. For the same sequence, the Tm in series [2] amounted to 39.5 °C.
The matching figures for GCCCCGCGAAAGCTAGGC (((..((....))..))): -18.7 kcal/mol and 45 °C.
On to GCCCCGCGAAAGCTCGGC (((..((....))..))), for which the folding enthalpy in series [1] is -20.3 kcal/mol. Further, the Tm in series [2] is 38.8 °C.
The matching figures for GCCCCGGGAAACCGGAGC ((.((((....)))).)): -22.7 kcal/mol and 56.1 °C.
The matching figures for GCCCCTCGAAAGAGAGGC (((.(((....))).))): -31.4 kcal/mol and 52.8 °C.
The corresponding values for GCCCCTCGAAAGAGGGC (((.(((....)))))) are -13 kcal/mol and 61.5 °C.
On to GCCCCTTCGAAAGAAGGC (((..(((....)))))), for which, in series [1], the folding enthalpy was -8.55 kcal/mol. Also, the Tm in series [2] worked out at 37 °C.
On to GCCCGAACGAAAGTTGGC (((..(((....)))))), for which, in series [1], the folding enthalpy was -19.2 kcal/mol. Besides, the Tm in series [2] was found to be 42.6 °C.
As for GCCCGAGGAAACTCGGAC (.(((((....))))).), the folding enthalpy in series [1] was -13.1 kcal/mol. The Tm in series [2] is 48.4 °C.
With GCCCGCGAAAGCGCAGGC ((((((....)))..))), the folding enthalpy in series [1] is -20.1 kcal/mol. Besides, the Tm in series [2] stood at 56.3 °C.
The corresponding values for GCCCGCGAAAGCGCTGGC ((((((....)))..))) are -16.5 kcal/mol and 58.5 °C.
In the case of GCCCGCGAAAGCGTAGGC ((((((....)))..))), the folding enthalpy in series [1] is -22.3 kcal/mol. Further, in series [2], the Tm came to 62.4 °C.
The corresponding values for GCCCGCGGAAACACGGGC (((((.(....).))))) are -47.9 kcal/mol and 62.9 °C.
The corresponding values for GCCCGGCGAAAGCCGAGC ((.((((....)))).)) are -18.4 kcal/mol and 68.3 °C.
The corresponding values for GCCCGGCGAAAGCCTCGC ((..(((....)))..)) are -6.9 kcal/mol and 27.3 °C.
On to GCCCGGCGAAAGCGCGGC (((..((....))..))), for which, in series [1], the folding enthalpy was -16.1 kcal/mol. Also, in series [2], the Tm amounted to 61.7 °C.
As to GCCCGGCGAAAGCGTGGC (((..((....))..))), the folding enthalpy in series [1] is -20.2 kcal/mol. For the same sequence, the Tm in series [2] is 57.9 °C.
In the case of GCCCGGTCGAAAGACGGC (((..(((....)))))), the folding enthalpy in series [1] is -18.1 kcal/mol. The Tm in series [2] was 51.7 °C.
The matching figures for GCCCGTCCGAAAGGAGGC (((..(((....)))))): -13.9 kcal/mol and 43.6 °C.
The matching figures for GCCCGTCGAAAGACGGC (((.(((....)))))): -10.7 kcal/mol and 63.6 °C.
The matching figures for GCCCGTTCGAAAGAAGGC (((..(((....)))))): -12.3 kcal/mol and 33.1 °C.
For GCCCTACGAAAGTAAGGC (((.(((....))).))), in series [1], the folding enthalpy was -31.3 kcal/mol. Also, the Tm in series [2] was found to be 47.4 °C.
The corresponding values for GCCCTACGAAAGTACGGC (((.(((....))).))) are -27.3 kcal/mol and 46.2 °C.
The corresponding values for GCCCTAGGAAACTAGAGC ((.((((....)))).)) are -25 kcal/mol and 34.3 °C.
The corresponding values for GCCCTATCGAAAGATGGC (((..(((....)))))) are -23.5 kcal/mol and 37.5 °C.
On to GCCCTCGAAAGAGACGGC ((((((....)))..))), for which, in series [1], the folding enthalpy is -25.3 kcal/mol. For the same sequence, in series [2], the Tm was 44.8 °C.
On to GCCCTCGAAAGAGAGGGC ((((((....)))..))), for which the folding enthalpy in series [1] was -33 kcal/mol. In series [2], the Tm is 59.9 °C.
The corresponding values for GCCCTCGAAAGAGATGGC ((((((....)))..))) are -23.6 kcal/mol and 46.4 °C.
Turning to GCCCTCGAAAGAGCGGC ((((((....))).))), in series [1], the folding enthalpy is -37.3 kcal/mol. For the same sequence, the Tm in series [2] was found to be 55.7 °C.

Source of the values: the array DNA melting data of Ke et al. (doi:10.1101/2024.01.08.574731).
